In ChEMBL document CHEMBL1121372, “Synthesis and antihypertensive activity of 5-amino-2-pyridinecarboxylic acid derivatives” (1980):
Active and inactive are the calls of the source. The calls are words filed in the database; no cut-off is given here.

What was measured:
Rattus norvegicus [1] = experiment: Antihypertensive effect in spontaneously hypertensive rat (SHR), expressed as fall in blood pressure (BP) at 50 mg/kg dose given orally; type: functional; settings: route oral
Summary of the method: (§1)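 Male SHR, about 16 weeks old, with systolic pressure above 150 mmHg, held in restraint cages. Tail-cuff occlusion was raised to 250 mmHg and then lowered, after 1 h acclimation and at least 3 baseline readings. Dosing was by daily gavage in 3% cornstarch/5% PEG-400/Tween 80 for 2 or 4 days, with 4–6 rats per drug. Readings at 1, 2, 3 and 24 h; peak fall reported.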

Canis familiaris [2] = experiment: Antihypertensive activity in unanesthetized renal hypertensive dogs measured as Heart Rate (HR) (beats/min) at 100 mg per kg dose after peroral administration on day 4; type: functional, Canis lupus familiaris; settings: route oral
Summary of the method: (§2)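 Renal hypertensive dogs, unanesthetized. Test compound given orally once daily as a solid in a gelatin capsule. Blood pressure was taken at 1.5, 3, 6 and 24 h after each daily dose. Activity is the maximum change in mean blood pressure or heart rate over each daily session. Values are mean ± SE, with significance marked at p < 0.05.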

Canis familiaris [3] = experiment: Antihypertensive activity in unanesthetized renal hypertensive dogs measured as mean Blood Pressure at 100 mg per kg dose after peroral administration on day 3 (p<0.05); type: functional, Canis lupus familiaris; settings: route oral; summary of the method: as §2
Canis familiaris [4] = experiment: Antihypertensive activity in unanesthetized renal hypertensive dogs measured as Heart Rate (HR) (beats/min) at 100 mg per kg dose after peroral administration on day 3; type: functional, Canis lupus familiaris; settings: route oral; summary of the method: as §2
Canis familiaris [5] = experiment: Antihypertensive activity in unanesthetized renal hypertensive dogs measured as Heart Rate (HR) (beats/min) at 100 mg per kg dose after peroral administration on day 2 (p<0.05); type: functional, Canis lupus familiaris; settings: route oral; summary of the method: as §2
Canis familiaris [6] = experiment: Antihypertensive activity in unanesthetized renal hypertensive dogs measured as mean Blood Pressure at 100 mg per kg dose after peroral administration on day1; type: functional, Canis lupus familiaris; set-up: unit not given beside the values; settings: route oral; summary of the method: as §2
Canis familiaris [7] = experiment: Antihypertensive activity in unanesthetized renal hypertensive dogs measured as Heart Rate (HR) (beats/min) at 100 mg per kg dose after peroral administration on day1; type: functional, Canis lupus familiaris; settings: route oral; summary of the method: as §2
Canis familiaris [8] = experiment: Antihypertensive activity in unanesthetized renal hypertensive dogs measured as mean Blood Pressure at 100 mg per kg dose after peroral administration on day 4 ((p<0.05); type: functional, Canis lupus familiaris; settings: route oral; summary of the method: as §2
Rattus norvegicus [9] = experiment: The compound was tested for antihypertensive effect in spontaneously hypertensive rat (SHR), expressed as fall in blood pressure (BP) at 25 mg/kg dose given orally; type: functional; settings: route oral; summary of the method: as §1
Canis familiaris [10] = experiment: Antihypertensive activity in unanesthetized renal hypertensive dogs measured as mean Blood Pressure at 100 mg per kg dose after peroral administration on day 2 (p<0.05); type: functional, Canis lupus familiaris; settings: route oral; summary of the method: as §2
Canis familiaris [11] = experiment: Antihypertensive activity in unanesthetized renal hypertensive dogs measured as Heart Rate (HR) (beats/min) at 60 mg per kg dose after peroral administration on day 3; type: functional, Canis lupus familiaris; settings: route oral
Summary of the method: (§3)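 Renal hypertensive dogs, unanesthetized. Drug given orally once daily as solid in gelatin capsule. Blood pressure and heart rate read at 1.5, 3, 6 and 24 h after each dose. Value is the maximum change over the daily monitored session, mean ± SE. MBP in mm Hg, HR in beats/min, p < 0.05 flagged.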

Canis familiaris [12] = experiment: Antihypertensive activity in unanesthetized renal hypertensive dogs measured as mean Blood Pressure at 60 mg per kg dose after peroral administration on day 3; type: functional, Canis lupus familiaris; settings: route oral; summary of the method: as §3
Canis familiaris [13] = experiment: Antihypertensive activity in unanesthetized renal hypertensive dogs measured as mean Blood Pressure at 60 mg per kg dose after peroral administration on day 2; type: functional, Canis lupus familiaris; settings: route oral; summary of the method: as §3
Canis familiaris [14] = experiment: Antihypertensive activity in unanesthetized renal hypertensive dogs measured as mean Blood Pressure at 60 mg per kg dose after peroral administration on day1; type: functional, Canis lupus familiaris; settings: route oral; summary of the method: as §3
Rattus norvegicus [15] = experiment: The compound was tested for antihypertensive effect in spontaneously hypertensive rat (SHR), expressed as fall in blood pressure (BP) at 100 mg/kg dose given orally; type: functional; settings: route oral; summary of the method: as §1
Canis familiaris [16] = experiment: Antihypertensive activity in unanesthetized renal hypertensive dogs measured as Heart Rate (HR) (beats/min) at 60 mg per kg dose after peroral administration on day 2; type: functional, Canis lupus familiaris; settings: route oral; summary of the method: as §3
Canis familiaris [17] = experiment: Antihypertensive activity in unanesthetized renal hypertensive dogs measured as Heart Rate (HR) (beats/min) at 60 mg per kg dose after peroral administration on day1; type: functional, Canis lupus familiaris; settings: route oral; summary of the method: as §3
Rattus norvegicus [18] = experiment: The compound was tested for antihypertensive effect in spontaneously hypertensive rat (SHR), expressed as fall in blood pressure (BP) at 50 mg/kg dose given orally; Inactive; type: functional, organism-based; set-up: dose 50 mg/kg; summary of the method: as §1
Rattus norvegicus [19] = experiment: The compound was tested for antihypertensive effect in spontaneously hypertensive rat (SHR), expressed as fall in blood pressure (BP) at 100 mg/kg dose given orally; Inactive; type: functional, organism-based; set-up: dose 100 mg/kg; summary of the method: as §1
Canis familiaris [20] = experiment: Antihypertensive activity in unanesthetized renal hypertensive dogs measured as Heart Rate (HR) (beats/min) at 100 mg per kg dose after peroral administration on day 3 p<0.05; type: functional, Canis lupus familiaris; settings: route oral; summary of the method: as §2
Canis familiaris [21] = experiment: Antihypertensive activity in unanesthetized renal hypertensive dogs measured as Heart Rate (HR) (beats/min) at 100 mg per kg dose after peroral administration on day 2; type: functional, Canis lupus familiaris; settings: route oral; summary of the method: as §2
Canis familiaris [22] = experiment: Antihypertensive activity in unanesthetized renal hypertensive dogs measured as mean Blood Pressure at 100 mg per kg dose after peroral administration on day 4; type: functional, Canis lupus familiaris; settings: route oral; summary of the method: as §2
Rattus norvegicus [23] = experiment: The compound was tested for antihypertensive effect in spontaneously hypertensive rat (SHR), expressed as fall in blood pressure (BP) at 10 mg/kg dose given orally; type: functional; settings: route oral
Canis familiaris [24] = experiment: Antihypertensive activity in unanesthetized renal hypertensive dogs measured as mean Blood Pressure at 100 mg per kg dose after peroral administration on day 2; type: functional, Canis lupus familiaris; settings: route oral; summary of the method: as §2
Canis familiaris [25] = experiment: Antihypertensive activity in unanesthetized renal hypertensive dogs measured as mean Blood Pressure at 100 mg per kg dose after peroral administration on day 3; type: functional, Canis lupus familiaris; settings: route oral; summary of the method: as §2
Canis familiaris [26] = experiment: Antihypertensive activity in unanesthetized renal hypertensive dogs measured as Heart Rate (HR) (beats/min) at 100 mg per kg dose after peroral administration on day1 (p<0.05); type: functional, Canis lupus familiaris; settings: route oral; summary of the method: as §2
Canis familiaris [27] = experiment: Antihypertensive activity in unanesthetized renal hypertensive dogs measured as HeartHeart Rate (HR) (beats/min) at 100 mg per kg dose after peroral administration on day 4 ((p<0.05); type: functional, Canis lupus familiaris, Heart; settings: route oral; summary of the method: as §2
Canis familiaris [28] = experiment: Antihypertensive activity in unanesthetized renal hypertensive dogs measured as mean Blood Pressure at 100 mg per kg dose after peroral administration on day 4 (p<0.05); type: functional, Canis lupus familiaris; settings: route oral; summary of the method: as §2
Rattus norvegicus [29] = experiment: The compound was tested for antihypertensive effect in spontaneously hypertensive rat (SHR), expressed as fall in blood pressure (BP) at 50 mg/kg dose given orally; type: functional; settings: route oral; summary of the method: as §1

## NNC(=O)c1ccc(NCc2ccc(F)cc2)cn1
Rattus norvegicus [1]
  BP: >40 mmHg

## O=C(O)c1ccc(NCc2ccc(F)cc2)cn1
Canis familiaris [2]
  HR: 41
Canis familiaris [3]
  MBP: -49
Canis familiaris [4]
  HR: 52
Rattus norvegicus [1]
  BP: > 60 mmHg
Canis familiaris [5]
  HR: 60
Canis familiaris [6]
  MBP: -69
Canis familiaris [7]
  Maximum change in heart rate: 37
Canis familiaris [8]
  MBP: -48
Rattus norvegicus [9]
  BP: >60 mmHg
Canis familiaris [10]
  MBP: -41

## CN(Cc1ccc(Cl)c(Cl)c1)c1ccc(C(=O)O)nc1
Rattus norvegicus [1]
  BP: >60 mmHg

## CCCCc1ccc(C(=O)O)nc1 [FUSARIC ACID]
Canis familiaris [11]
  HR: 33
Canis familiaris [12]
  MBP: -30
Canis familiaris [13]
  MBP: -45
Canis familiaris [14]
  MBP: -50
Rattus norvegicus [15]
  BP: >60 mmHg
Canis familiaris [16]
  HR: 35
Canis familiaris [17]
  HR: 32

## O=C(O)c1ccc(NCc2cccc(Br)c2)cn1
Rattus norvegicus [1]
  BP: >20 mmHg

## O=C(O)c1ccc(N(Cc2cccc(Cl)c2)Cc2cccc(Cl)c2)cn1
Rattus norvegicus [15]
  BP: >20 mmHg

## OCc1ccc(NCc2cccc(Cl)c2)cn1
Rattus norvegicus [1]
  BP: > 40 mmHg

## N#Cc1ccc(NCc2ccc(F)cc2)cn1
Rattus norvegicus [18]
  BP: inactive

## CN(Cc1ccccc1)c1ccc(C(=O)O)nc1
Rattus norvegicus [1]
  BP: >40 mmHg

## CN(Cc1cccc(Br)c1)c1ccc(C(=O)O)nc1
Rattus norvegicus [1]
  BP: >40 mmHg

## CN(Cc1cccc(Oc2ccccc2)c1)c1ccc(C(=O)O)nc1
Rattus norvegicus [1]
  BP: >20 mmHg

## O=C(O)c1ccc(NCc2cccc(Oc3ccccc3)c2)cn1
Rattus norvegicus [1]
  BP: >20 mmHg

## CCCCS(=O)(=O)Nc1ccc(C(=O)O)nc1
Rattus norvegicus [19]
  BP: inactive

## CN(Cc1cccc(Cl)c1)c1ccc(C(N)=O)nc1
Rattus norvegicus [9]
  BP: <20 mmHg

## Cc1nc(C(=O)O)ccc1NCc1cccc(Cl)c1
Rattus norvegicus [1]
  BP: >20 mmHg

## O=C(O)c1ccc(NCc2ccccc2F)cn1
Rattus norvegicus [1]
  BP: >40 mmHg

## Cc1cccc(CN(C)c2ccc(C(=O)O)nc2)c1
Rattus norvegicus [1]
  BP: >20 mmHg

## CC(Nc1ccc(C(=O)O)nc1)c1ccccc1 (stereo not given)
Rattus norvegicus [1]
  BP: >80 mmHg

## COc1cc(CNc2ccc(C(=O)O)nc2)cc(OC)c1OC
Rattus norvegicus [1]
  BP: <20 mmHg

## O=C(O)c1ccc(NCc2ccccc2)cn1
Canis familiaris [20]
  HR: 52
Canis familiaris [21]
  HR: 61
Canis familiaris [2]
  HR: 48
Rattus norvegicus [1]
  BP: >80 mmHg
Canis familiaris [22]
  MBP: -6
Rattus norvegicus [23]
  BP: >40 mmHg
Canis familiaris [6]
  MBP: -32
Canis familiaris [24]
  MBP: -14
Canis familiaris [25]
  MBP: -13
Canis familiaris [26]
  HR: 74
Rattus norvegicus [9]
  BP: >60 mmHg

## O=C(O)c1ccc(NCc2ccccn2)cn1
Rattus norvegicus [1]
  BP: >20 mmHg

## O=C(O)c1ccc(NCc2cc(Cl)cc(Cl)c2)cn1
Rattus norvegicus [1]
  BP: >60 mmHg

## NC(=O)c1ccc(CNc2ccc(C(=O)O)nc2)cc1
Rattus norvegicus [1]
  BP: <20 mmHg

## O=C(O)c1ccc(NCc2cccc(C(F)(F)F)c2)cn1
Rattus norvegicus [15]
  BP: >60 mmHg

## CCC(=O)N(Cc1cccc(Cl)c1)c1ccc(C(=O)O)nc1
Rattus norvegicus [15]
  BP: <20 mmHg

## Cc1nc(C(=O)O)ccc1N(C)Cc1cccc(Cl)c1
Rattus norvegicus [15]
  BP: >20 mmHg

## O=C(O)c1ccc(NCc2cccc(F)c2)cn1
Canis familiaris [21]
  HR: 78
Canis familiaris [3]
  MBP: -56
Canis familiaris [4]
  HR: 51
Rattus norvegicus [1]
  BP: >60 mmHg
Canis familiaris [6]
  MBP: -30
Canis familiaris [24]
  MBP: -46
Canis familiaris [7]
  Maximum change in heart rate: 35
Canis familiaris [27]
  HR: 44
Canis familiaris [28]
  MBP: -51

## O/N=C/c1ccc(NCc2ccc(F)cc2)cn1
Rattus norvegicus [1]
  BP: <20 mmHg

## CC(Nc1ccc(C(=O)O)nc1)c1ccc(F)cc1 (stereo not given)
Rattus norvegicus [29]
  BP: >40 mmHg

## O=C(O)c1ccc(NCc2ccncc2)cn1
Rattus norvegicus [1]
  BP: >20 mmHg

## O=C(O)c1ccc(NCc2ccc(Cl)c(Cl)c2)cn1
Rattus norvegicus [1]
  BP: <20 mmHg

## COC(=O)c1ccc(NCc2ccc(F)cc2)cn1
Rattus norvegicus [1]
  BP: >60 mmHg
